Tested on: MS2 coat protein
Assay: apparent Kd, MS2 coat protein; higher = weaker binding; RNA-MaP array; FMN 200 µM where present
Procedure, shortened: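 On Illumina sequencing-chip clusters, designs were transcribed by stalled E. coli RNA polymerase and titrated with SNAP-549-labelled MS2 coat protein (0.7 or 1.5 nM, doubling to 3 µM), without and then with constant ligand, in 100 mM Tris-HCl pH 7.5, 80 mM KCl, 4 mM MgCl2, BSA, DTT, yeast tRNA and Tween-20. Apparent Kd is the median of filtered per-cluster curve fits to green signal normalised to red-channel RNA signal and control-cluster median Fmax.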

[1] = designed as: ON switch for flavin mononucleotide, no ligand
[2] = ligand present: flavin mononucleotide, designed as: ON switch for flavin mononucleotide
[3] = designed as: OFF switch for flavin mononucleotide, no ligand
[4] = ligand present: flavin mononucleotide, designed as: OFF switch for flavin mononucleotide

## CCGGGACAUGAGGAUCACCCAUGUUUCGUUUGUAGUAAAGCACAGGAUAUGAUGAAACAGGUUUCUCAGAAGGGUGUUCCGAAA
[1]
  apparent Kd: 91 nM
[2]
  apparent Kd: 75.4 nM

## CCGUUUUGAGGAUAUCCACCCUCAUACAUGAGGAUCACCCAUGUUCACCCUUGGGUUCCCGGAGAAGGCAGUUUUC
[3]
  apparent Kd: 1120 nM
[4]
  apparent Kd: 828 nM

## CCUACGUGAGGAUAUGCAACUAACACGUUAGACAAAUAGUUGCAGAAGGCACAUGAGGAUCACCCAUGUGAACC
[3]
  apparent Kd: 29.8 nM
[4]
  apparent Kd: 34.9 nM

## CCUAGUUGGUAAGGAUAUCCUACACUGUUCUGACCCGUGCAAGCUACAUGAGGAUCACCCAUGUGGGAGAAGGUGCGUCAACGU
[3]
  apparent Kd: 12.7 nM
[4]
  apparent Kd: 11.9 nM

## CCUAUGUGAGGAUAUCACUGGUCUUCUUUUAUUUUUUACAGUGAGAAGGCACAUGAGGAUCACCCAUGUCGGUG
[3]
  apparent Kd: 107 nM
[4]
  apparent Kd: 36.4 nM

## CCUCCACAUGAGGAUCACCCAUGUCAGGAUAUCGUGUGUUUUUUUUCGGUCUUUCGUGCGAGAAGGGACGUCUU
[3]
  apparent Kd: 30.5 nM
[4]
  apparent Kd: 33.8 nM

## CCUCGACAUGAGGAUCACCCAUGUCAGGAUAUUGUGUCUCGGGUUUUUUACCGAAAGGCGAGAAGGGAUGUGUG
[3]
  apparent Kd: 16.1 nM
[4]
  apparent Kd: 21 nM

## CCUGAGUCAGGAUAUUGUACCGGCCUGAAGCCAGACCGACCCAAGAAGGGACAUGAGGAUCACCCAUGUGAAAA
[3]
  apparent Kd: 23.1 nM
[4]
  apparent Kd: 24.7 nM

## CCUGUGUGAGGAUAUGGUGUUGGCCAAAAGGAAUAGCUCCUCCAGAAGGCACAUGAGGAUCACCCAUGUCGUGG
[3]
  apparent Kd: 18 nM
[4]
  apparent Kd: 81.9 nM

## CCUUAAAUUGUAAGGAUAUUAAAGCUGCUGAGUUAUAAGAAGGUACAUGAGGAUCACCCAUGUUCGGCAGGGUC
[3]
  apparent Kd: 17.8 nM
[4]
  apparent Kd: 18.4 nM

## CGAAACUACGAGAAGGACAUGUGGUCCUUCAGUUACAUGAGGAUCACCCAUGUAGGAUAUCGUAGUUUCAGGAUCGUGAGAUCU
[3]
  apparent Kd: 38.7 nM
[4]
  apparent Kd: 9.81 nM

## CGAAGCCCGUAGAAGGGUGACAUGAGGAUCACCCAUGUGCGAGCGGAGGGAGUCAGCGGCUCGCCACAGGAUAUACGGAGCUCG
[1]
  apparent Kd: 151 nM
[2]
  apparent Kd: 67.9 nM

## CGAAGUAGCACAGGAUAUCAUACAUGAGGAUCACCCAUGUCAAGAAACAAAUGAGAAGGGUGCAGACGGUGUUGGAGCUGUUGC
[1]
  apparent Kd: 192 nM
[2]
  apparent Kd: 26.6 nM

## CGACACCGGGAGAAGGCCAGACGCCGGCGCCCAAUACAACUGAGCUUAUGGAGGAUAUCCCGACAUGAGGAUCACCCAUGUAUC
[1]
  apparent Kd: 35.5 nM
[2]
  apparent Kd: 10.8 nM

## CGAGCUGCCAGAGGAUAAUGGACAUGAGGAUCACCCAUGUGUCAGGAUAUGGGUUUCACAUGGACUCAGAAGGGACCAGCCCGA
[1]
  apparent Kd: 107 nM
[2]
  apparent Kd: 30.2 nM

## CGAGUGUAAGGAUAUUCGGCACCAGAGAACGAUCUGGCGUAGAAGAAGGUACAUGAGGAUCACCCAUGUGGUUA
[3]
  apparent Kd: 158 nM
[4]
  apparent Kd: 41.7 nM

## CGAGUUUUUGAGAAGGCAUAAUAUAUAAUACCACAUGUUUACAUGAGGAUCACCCAUGUUUCCUAUGAGGAUAUCAGAAUAUCG
[3]
  apparent Kd: 16.1 nM
[4]
  apparent Kd: 14.4 nM

## CGAGUUUUUGAGAAGGCAUAUUAUAUUUAUAGUCAUGUUAACAUGAGGAUCACCCAUGUUCUCUAUGAGGAUAUCAGUUUAUCG
[3]
  apparent Kd: 7.68 nM
[4]
  apparent Kd: 7.87 nM

## CGAUAACAUAGUUAUCCGUAGCGGACAUGAGGAUCACCCAUGUAGGAUAUGUUACUCAACGAGUAACAGAAGGACAUGAGUCUU
[3]
  apparent Kd: 18.1 nM
[4]
  apparent Kd: 114 nM

## CGAUACAUGAGGGUCUCCCAUGACAUGAGGAUCACCCAUGUGCAGGAUAUACGUGUGAUGGUAUAGUAGAAGGGCACUCUAUGU
[3]
  apparent Kd: 29.2 nM
[4]
  apparent Kd: 36.9 nM

## CGAUAUUAUGCAGGAUAUCUCCCUUGAAUGUGGAGAGAAGGGCAUAGGGAGACAUAAGCCUUAUUACAUGAGGAUCACCCAUGU
[3]
  apparent Kd: 10.3 nM
[4]
  apparent Kd: 9.31 nM

## CGAUCGUUGCAGAAGGUUAAAAUUUUAUCUACAUGUUUAACAUGAGGAUCACCCAUGUUUAUGAUGAAGGAUAUGCAAGGGUCG
[3]
  apparent Kd: 6.76 nM
[4]
  apparent Kd: 6.18 nM

## CGAUGACAAAGUCAUCGAUAACGAACAUGAGGAUCACCCAUGUAGGAUAUGCUACUCAAAGAGUAGCAGAAGGACAUGUGCCUU
[3]
  apparent Kd: 34.2 nM
[4]
  apparent Kd: 284 nM

## CGAUGACACAGUCAUCCAAUACGAACAUGAGGAUCACCCAUGUAGGAUAUGCUACUCACAGAGUAGCAGAAGGACAUGUGCCUU
[3]
  apparent Kd: 41.4 nM
[4]
  apparent Kd: 182 nM

## CGAUUUUUGAUCCGUUUUUUCUACAUGAGGAUCACCCAUGUGCAGGAUAUCGUGGUGUUUUACUACGAGAAGGGCAAUUUCACG
[3]
  apparent Kd: 84.8 nM
[4]
  apparent Kd: 198 nM

## CGCAACAUACAGAAGGAGUUAUUGAGAGGUUUACUAGGAUAUGUUCACAUGAGGAUCACCCAUGUCGUUUGGUUUUUUGUUGCG
[3]
  apparent Kd: 18.4 nM
[4]
  apparent Kd: 11.2 nM

## CGCAAGUAUACAUGAGGAUCACCCAUGUCAAAUAUGGUAAUCAGAAGGUACAAUUCAAUAUAUAGUAAGGAUAUGAAUUUUGCG
[1]
  apparent Kd: 59 nM
[2]
  apparent Kd: 23.3 nM

Reference: the EternaBench riboswitch data
